This passage reports activation (% of control) results from PubChem BioAssay AID871 (The Scripps Research Institute Molecular Screening Center, 2007).

The whole screen tested about 190,000 compounds, of which about 1,800 (0.95%) were called active.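 How the source made its calls: active means activation above the screen-wide mean of compound activation plus 3 SD (cut at about 130% in these data); inactive means the rest.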 The list comes from a sample in which actives are over-represented; it also holds similar structures and randomly drawn compounds.

This assay is described as follows: IL-6 driven STAT3 reporter potentiators, primary screen, U3A cells, luciferase, luminescence, MLSCN library (AID 871).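 Further: 0% = background luminescence of wells with medium and substrate only.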 The note with it: IL-6 STAT3-luciferase reporter, at 5.6 µM, stronger effect = higher value, 100% = signal with IL-6 EC80 alone. Summed up:
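Assay system – human STAT1-deficient U3A cells with stable STAT3-luciferase reporter · Also added – IL-6 (33 ng/mL) · Schedule – compound 1 h, then IL-6 6 h at 37 °C · Technique – reporter luminescence signal · Evaluation – % activation versus median of IL-6-stimulated wells · Benchmarks – IL-6-only wells as 100% reference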
On the technique in general: In a reporter assay the amount or activity of a reporter protein is the signal.
Regarding `CCOc1ccc(-n2c(O)c(/C=N/c3ccnn3Cc3ccncc3)c3ccccc3c2=O)cc1`, the activation (% of control) is 105% (inactive).

Consider `Cc1ccc(OCC(=O)N/N=C\c2ccco2)c(C)c1`, for which the activation (% of control) is 92.2% (inactive). Regarding `CC(=O)c1c(C)[nH]c(C(=O)NCc2ccc(C)cc2)c1C`, the activation (% of control) is 92.2% (inactive).

Turning to `COc1ccc(C(=O)Nc2ccccc2C(=O)N/N=C/c2ccccc2OC)cc1`, the activation (% of control) was 105% (inactive).

With `Cc1ccc(N=Nc2c(C)[nH]n(-c3ccccc3)c2=O)cc1`, the activation (% of control) is 147% (active).

Turning to `O=C(CSc1ccccn1)Nc1nc2c(ccc3ccccc32)s1`, the activation (% of control) was 103% (inactive).

In the case of `O=C(COc1ccccc1Cl)Nc1ccc(C(=O)c2ccc(C(=O)O)cc2)cc1`, the activation (% of control) is 85.3% (inactive). For the molecule `COc1cccc(NC(=S)C(C#N)=C2N(C)c3ccccc3N2C)c1`, the activation (% of control) was 145% (active). With `COc1ccc(CC(=O)Nc2ccccc2NC(=O)c2ccco2)cc1OC` the figure was 100% (inactive). Regarding `CC(=O)OCc1cc2cc(C)ccc2[nH]c1=O`, the activation (% of control) was 103% (inactive). As for `Cc1cc(C)c(C#N)c(SCC(=O)Nc2ccccc2)n1`, the activation (% of control) is 85.2% (inactive). As for `CCOc1ccc(-n2c(SCC(=O)NC3CCS(=O)(=O)C3)nnc2-c2cccnc2)cc1` (centres undefined), the activation (% of control) was 99.7% (inactive). Next, `CN1CCN(c2ccc(S(=O)(=O)Nc3ccccc3)cc2[N+](=O)[O-])CC1`: 79.1% (inactive); `CCCCn1c(=O)c(CCC(=O)OCC(=O)Nc2ccc(C)c(Cl)c2)nc2ccccc21`: 100% (inactive); `Cc1ccc(OCC(=O)N/N=C/c2ccncc2)cc1`: 95.8% (inactive).

For `Oc1ccc(Cl)cc1/C=N/c1nc2ccccc2[nH]1`, the activation (% of control) is 143% (active). With `CC(C)CNC(=O)/C=C/C(=O)O` the figure was 103% (inactive). `CCOC(=O)N1CCN(CC(=O)Nc2cc(C)nn2-c2nc3ccccc3s2)CC1`: the activation (% of control) was 162% (active).

Take `CC(=O)Nc1cccc(NC(=O)c2c(-c3ccccc3)noc2C)c1`: the activation (% of control) was 88.8% (inactive).

On to `CC(=O)N1N=C(c2ccccc2)OC1c1cccnc1` (centres undefined), for which the activation (% of control) is 103% (inactive). Consider `Oc1oc(-c2ccccc2Br)nc1/C=N/c1ccccn1`, for which the activation (% of control) is 107% (inactive). In the case of `CNc1nc(Nc2ccc(C)c(Cl)c2)nc(N)c1[N+](=O)[O-]`, the activation (% of control) is 132% (inactive). As to `O=C(COc1ccccc1)Nc1ccc(N2CCN(C(=O)c3cccs3)CC2)cc1`, the activation (% of control) is 93.1% (inactive). Turning to `CC(=O)Nc1ccc(Nc2nc3c(S(=O)(=O)c4ccc(C)c(C)c4)nnn3c3ccccc23)cc1`, the activation (% of control) is 95.2% (inactive).

Turning to `CC(C(=O)N=Nc1c(O)n(C)c2ccc(Br)cc12)n1cnc2ccccc2c1=O` (centres undefined), the activation (% of control) was 121% (inactive).

Regarding `O=C(NCCCO)/C(=C\C=C\c1ccccc1)NC(=O)c1ccccc1Cl`, the activation (% of control) is 101% (inactive). With `O=C(NCC1CCCCC1)c1cc(S(=O)(=O)N2CCCCC2)ccc1N1CCOCC1`, the activation (% of control) was 104% (inactive). For `Cc1ccc(C2=NN(C)c3nc4ccccc4n3C2)cc1`, the activation (% of control) is 170% (active). In the case of `O=C(NCc1ccco1)c1cccn2c(=O)c3c4c(sc3nc12)CCCC4`, the activation (% of control) is 154% (active).
